Common to all, as to assay type: functional
For test [1], the system named is DLD-1. Description: Antiproliferative activity against human DLD1 cells assessed as cell growth inhibition at 55 uM by MTT assay relative to control. In outline: (§1)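 Cells revived from cryostorage and grown under supplier-recommended conditions with test samples. Working solutions were made in 15% EtOH/Hank's balanced saline at 2 mg/mL solids. Final well concentrations were 110, 55 or 22 μM, and the 5-fluorouracil reference was run at 450, 150 and 50 nM. MTT viability read after incubation, expressed as % proliferation versus a cells-only control, with six replicates.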
(Formazan colour is commonly taken as a measure of viable cells.)

Test [2] relates to KYSE-30. The test is described as follows: Antiproliferative activity against human KYSE-30 cells assessed as cell growth inhibition at 55 uM by MTT assay relative to control. In outline: as §1
The subject of test [3] is NCI-N87. Description: Antiproliferative activity against human NCI-N87 cells assessed as cell growth inhibition at 55 uM by MTT assay relative to control. In outline:
as §1

Test [4] has as its system NCI-N87. The test is described as follows: Antiproliferative activity against human NCI-N87 cells assessed as cell growth inhibition at 22 uM by MTT assay relative to control. In outline:
as §1

In test [5] the test system is KYSE-30. Description: Antiproliferative activity against human KYSE-30 cells assessed as cell growth inhibition at 22 uM by MTT assay relative to control. In outline:
as §1

The test system of test [6] is NCI-N87. The test is described as follows: Antiproliferative activity against human NCI-N87 cells assessed as cell growth inhibition at 110 uM by MTT assay relative to control. In outline:
as §1

Test [7] relates to KYSE-30. Description: Antiproliferative activity against human KYSE-30 cells assessed as cell growth inhibition at 110 uM by MTT assay relative to control. In outline:
as §1

Test [8] relates to DLD-1. The test is described as follows: Antiproliferative activity against human DLD1 cells assessed as cell growth inhibition at 110 uM by MTT assay relative to control. In outline: as §1
Test [9] deals with NCI-N87. Description: Antiproliferative activity against human NCI-N87 cells assessed as cell growth inhibition at 450 nM by MTT assay relative to control. In outline: (§2)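 Cells revived from cryostorage and cultured under supplier-recommended conditions with test or reference samples. Working solutions at 2 mg/mL solids in 15% EtOH/Hank's balanced saline. 5-Fluorouracil positive control at final well concentrations of 450, 150 and 50 nM. MTT viability read-out after incubation, expressed as percentage proliferation versus cells-only control; six replicates for test and control.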

Test [10] deals with DLD-1. Description: Antiproliferative activity against human DLD1 cells assessed as cell growth inhibition at 450 nM by MTT assay relative to control. In outline:
as §2

Test [11] deals with KYSE-30. The test is described as follows: Antiproliferative activity against human KYSE-30 cells assessed as cell growth inhibition at 450 nM by MTT assay relative to control. In outline:
as §2

Structures are written as SMILES.

`CCCCCCCCCCCC[C@@H](O)CCCC[C@@H](O)CC(=O)OCC(O)COC(C)=O` (stereo not given in full): the inhibition (commonly the change of the read-out against control, counted positive when it falls) at 55 µM in test [1] was determined as 13%; in test [2] it was 50%; in [3], 86%. For the same compound, the inhibition at 22 µM in [4] was found to be 39%; in test [5], 9%. For the same compound, the inhibition at 110 µM in [6] is 100%; in test [7] it was 52%; in test [8], 94%.

Turning to `CCCCCCCCCCCC[C@@H](O)CCCC[C@@H](O)CC(=O)OCC(O)CO` (stereo not given in full), the inhibition at 110 µM was 100% in [6], 52% in test [7] and 80% in test [8].

For the compound `CCCCCCCCCCCCC[C@@H](O)CCCC[C@@H](O)CC(=O)OCC(O)COC(C)=O` (stereo not given in full), the inhibition at 110 µM in test [6] was found to be 100%; in [7], 29%; in test [8], 91%.

Regarding `O=c1[nH]cc(F)c(=O)[nH]1` [FLUOROURACIL], the results for the inhibition at 0.45 µM in test [9], in test [10] and in test [11] were 8%, 21% and 17%, respectively.

`CCCCCCCCCCCCCCCC(=O)OCC(O)CO` (stereo not given) [GLYCEROL MONOPALMITATE]: the inhibition at 110 µM is 100% in [6], 75% in test [7] and 72% in test [8].
